# In ChEMBL document CHEMBL5614410, “Design, Synthesis, and Evaluation of p53Y220C Acetylation Targeting Chimeras (AceTACs)” (J Med Chem, 2024):
# Activity calls are given as the source filed them. The rule behind the calls is not given here.
# Key:
# [1] = tested on: CREB-binding protein/Histone acetyltransferase p300/Cellular tumor antigen p53 (Homo sapiens), P04637+Q09472+Q92793 [Y220C]; assay: AceTAC activity at FLAG-tagged p53Y220C mutant (unknown origin) expressed in human NCI-H1299 cells expressing p300/CBP assessed as increase in p53 acetylation at lysine 382 residue at 10 uM incubated for 24 hrs by western blot analysis relative to control; format: cell-based
# Procedure, shortened: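 NCI-H1299 (p53Y220C) cells were treated at 0.1–10 μM (0.1, 0.3, 1, 3 or 10 μM) for 24 h. Lysates were Western blotted for p53 and p53K382ac, with vinculin as loading control. p53K382ac was normalised to total p53Y220C and quantified from two or three independent experiments.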
# [2] = tested on: NCI-H1299; assay: Antiproliferative activity against human NCI-H1299 cells expressing p53Y220C mutant assessed as reduction in cell viability incubated for 3 days by WST-8 assay; format: functional; details: NCI-H1299, 72 h, time 3 day
# Procedure, shortened: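 NCI-H1299 p53Y220C cells were exposed to compound over a concentration range for 72 h, in some runs after 72 h of control or p300 siRNA, before the viability read-out. Values are mean ± SD of three independent experiments.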
# [3] = tested on: CREB-binding protein/Histone acetyltransferase p300/Cellular tumor antigen p53 (Homo sapiens), P04637+Q09472+Q92793 [Y220C]; assay: AceTAC activity at FLAG-tagged p53Y220C mutant (unknown origin ) expressed in human NCI-H1299 cells expressing p300/CBP assessed as increase in p53 acetylation at lysine 382 residue at 1 uM incubated for 24 hrs by western blot analysis; format: cell-based
# Procedure, shortened: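 NCI-H1299 cells stably expressing p53Y220C, treated 24 h at 1 or 10 μM. Lysates were Western blotted for total p53 and p53 K382ac, with vinculin as loading control. Blots are representative of at least two independent experiments.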
# [4] = tested on: Cellular tumor antigen p53 (Homo sapiens), P04637 [Y220C]; assay: Stabilization of p53Y220C mutant (unknown origin) assessed as increase in melting temperature by […]
ΔTm [4] [°C],Structure (SMILES),Activity [1] [%],GI50 [2] [µM],Activity [3]
–,CCn1c2ccc(CNCCC(=O)NCCOc3ccc(CCc4nc5cc(-c6c(C)noc6C)ccc5n4CCN4CCOCC4)cc3F)cc2c2ccc(-c3cc(C)cs3)cc21,70,13,–
–,CCn1c2ccc(CNCCOCCOCCOCCOCCC(=O)NCCOc3ccc(CCc4nc5cc(-c6c(C)noc6C)ccc5n4CCN4CCOCC4)cc3F)cc2c2ccc(-c3cc(C)cs3)cc21,198,4,Active
1,CCn1c2ccccc2c2cc(CNC)ccc21,–,–,–
–,CCn1c2ccc(CNCCCCCCCCC(=O)NCCOc3ccc(CCc4nc5cc(-c6c(C)noc6C)ccc5n4CCN4CCOCC4)cc3F)cc2c2ccc(-c3cc(C)cs3)cc21,103,5,Active
–,CCn1c2ccc(CNCCCCCC(=O)NCCOc3ccc(CCc4nc5cc(-c6c(C)noc6C)ccc5n4CCN4CCOCC4)cc3F)cc2c2ccc(-c3cc(C)cs3)cc21,176,4,Active
–,CCn1c2ccc(CNCCCCCCCC(=O)NCCOc3ccc(CCc4nc5cc(-c6c(C)noc6C)ccc5n4CCN4CCOCC4)cc3F)cc2c2ccc(-c3cc(C)cs3)cc21,196,4,Active
–,CCn1c2ccc(CNCCCCC(=O)NCCOc3ccc(CCc4nc5cc(-c6c(C)noc6C)ccc5n4CCN4CCOCC4)cc3F)cc2c2ccc(-c3cc(C)cs3)cc21,202,4,Active
–,CCn1c2ccc(CNCCOCCC(=O)NCCOc3ccc(CCc4nc5cc(-c6c(C)noc6C)ccc5n4CCN4CCOCC4)cc3F)cc2c2ccc(-c3cc(C)cs3)cc21,186,4,Active
